Activity calls are given as the source filed them. The calls are words filed in the database; no cut-off is given here.

A word on the inhibition: it is the drop in the measured response relative to a control, in per cent. The term IC50 denotes the concentration needed to halve the response being measured.

For data set [1], the system named is RAW264.7. Description: Inhibition of LPS-induced nitric oxide production in mouse RAW264.7 cells pre-incubated for 20 mins before LPS challenge measured 18 hrs post LPS challenge by Griess method. The format is functional, cell-based. A digest of the protocol: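 RAW264.7 cells at 2 × 10⁵ cells/well, pretreated with test compound, aminoguanidine or vehicle for 20 min, then LPS co-incubation for a further 18 h. Supernatant mixed with Griess reagent (1% sulfanilamide plus 0.1% naphthylethylenediamine). Concentrations tested 2.5–100 μM.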

Data set [2] relates to RAW264.7. Description: Inhibition of LPS-induced TNFalpha production in mouse RAW264.7 cells pre-incubated for 30 mins before LPS challenge measured 6 hrs post LPS challenge by ELISA. The format is functional, cell-based. The essentials:
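RAW264.7 macrophages at 2 × 10⁵ cells/well, pretreated with test compound, dexamethasone or vehicle for 30 min, then co-incubated with LPS (100 ng/ml) for a further 6 h. Concentrations tested 2.5–100 μM.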

Data set [3] relates to RAW264.7. As to the kind of experiment: Effect on basal COX-2 mRNA expression in mouse RAW264.7 cells at 100 uM by RT-PCR. The format is functional, cell-based.
The test system of data set [4] is RAW264.7. Description: Inhibition of LPS-induced TNFalpha production in mouse RAW264.7 cells at 2.5 to 100 uM pre-incubated for 30 mins before LPS challenge measured 6 hrs post LPS challenge by ELISA. It is filed as functional, cell-based. The essentials: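 RAW264.7 cells at 2 × 10⁵ per well pretreated with compound, dexamethasone or vehicle for 30 min, then co-incubated with LPS 100 ng/ml for a further 6 h before TNF-α measurement.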
(In an ELISA, binding on a coated surface is turned into a signal by an enzyme label.)

Data set [5] concerns the target T1, Prostaglandin G/H synthase 1 (Ovis aries) (UniProt P05979).
T1 sequence (whole entry): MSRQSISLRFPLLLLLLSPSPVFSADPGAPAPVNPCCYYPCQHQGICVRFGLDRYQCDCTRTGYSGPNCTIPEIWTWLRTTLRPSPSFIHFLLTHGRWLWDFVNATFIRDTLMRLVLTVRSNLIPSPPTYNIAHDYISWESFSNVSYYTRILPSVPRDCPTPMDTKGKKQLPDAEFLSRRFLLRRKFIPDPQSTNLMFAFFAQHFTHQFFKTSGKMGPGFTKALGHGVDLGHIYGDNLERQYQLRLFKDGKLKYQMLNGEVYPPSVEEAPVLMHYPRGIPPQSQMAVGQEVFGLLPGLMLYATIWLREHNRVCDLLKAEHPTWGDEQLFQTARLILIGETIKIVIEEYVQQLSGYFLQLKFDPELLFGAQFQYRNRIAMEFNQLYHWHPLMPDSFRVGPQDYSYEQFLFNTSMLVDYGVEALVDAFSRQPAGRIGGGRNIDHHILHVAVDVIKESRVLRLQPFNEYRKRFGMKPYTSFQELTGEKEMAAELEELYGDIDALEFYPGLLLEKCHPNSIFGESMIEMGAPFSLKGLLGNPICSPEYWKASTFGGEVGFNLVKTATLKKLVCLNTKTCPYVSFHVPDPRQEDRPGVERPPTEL
As to the kind of experiment: Inhibition of ovine COX1 at 2.5 to 100 uM incubated for 10 mins by enzyme immunoassay. A digest of the protocol: (§1)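 Screening kit assay. Ovine COX-1 or human recombinant COX-2 with heme in reaction buffer, incubated with compound or DMSO for 10 min. Arachidonic acid added from a 10 mM stock, reaction 2 min at 37 °C. Stopped with 1 M HCl, then saturated SnCl2 for 5 min at room temperature. Prostaglandins quantified by EIA. Background from inactivated enzyme; DMSO taken as 100% activity. Mean ± SEM, Dunnett's test.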

In data set [6] the test system is RAW264.7. As to the kind of experiment: Effect on basal COX-2 mRNA expression in mouse RAW264.7 cells at 20 uM by RT-PCR. The format is functional, cell-based.
Data set [7] has as its system RAW264.7. Description: Inhibition of LPS-induced COX-2 mRNA expression in mouse RAW264.7 cells at 100 uM pre-incubated for 3 hrs before LPS challenge measured 24 hrs post LPS challenge by RT-PCR. The format is functional. A digest of the protocol:
(§2)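 RAW 264.7 cells seeded at 2 × 10⁵ per well and grown to confluence, treated with compound or vehicle for 3 h, then stimulated with LPS 1 µg/ml for 24 h. Total RNA extracted; SYBR real-time RT-PCR, 40 cycles of 95 °C 15 s / 60 °C 1 min, samples in duplicate. Quantified by 2^-ΔΔCt, normalized to β-actin, fold change relative to untreated cells. TPCK 20 µM positive control.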

For data set [8], the system named is RAW264.7. As to the kind of experiment: Inhibition of LPS-induced nitric oxide production in mouse RAW264.7 cells at 2.5 to 100 uM pre-incubated for 20 mins before LPS challenge measured 18 hrs post LPS challenge by Griess method. It is filed as functional, cell-based. The essentials:
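RAW264.7 cells at 2 × 10⁵ per well pretreated with compound, aminoguanidine or vehicle for 20 min, then co-incubated with LPS 1 µg/ml for a further 18 h. Supernatant mixed with Griess reagent (1% sulfanilamide, 0.1% naphthylethylenediamine) for nitrite read-out.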
(The Griess reaction detects nitrite, a stable product of nitric oxide.)

For data set [9], the system named is RAW264.7. As to the kind of experiment: Cytotoxicity against mouse RAW264.7 cells at 2.5 to 100 uM after 18 hrs by MTT assay. It is filed as cell-based. The settings on record: raw264.7, 18 h. The essentials: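 RAW 264.7 murine macrophages in 96-well plates co-incubated with compound or vehicle for 18 h. MTT added to […] final, then 4 h further incubation with DMSO; formazan read at 570 nm. Toxic if MTT metabolism more than 20% below control.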
Background: Tetrazolium dyes change colour on reduction, which living cells bring about.

Data set [10] concerns the target T2, Prostaglandin G/H synthase 2 (Homo sapiens, UniProt P35354).
T2 sequence (P35354 whole entry): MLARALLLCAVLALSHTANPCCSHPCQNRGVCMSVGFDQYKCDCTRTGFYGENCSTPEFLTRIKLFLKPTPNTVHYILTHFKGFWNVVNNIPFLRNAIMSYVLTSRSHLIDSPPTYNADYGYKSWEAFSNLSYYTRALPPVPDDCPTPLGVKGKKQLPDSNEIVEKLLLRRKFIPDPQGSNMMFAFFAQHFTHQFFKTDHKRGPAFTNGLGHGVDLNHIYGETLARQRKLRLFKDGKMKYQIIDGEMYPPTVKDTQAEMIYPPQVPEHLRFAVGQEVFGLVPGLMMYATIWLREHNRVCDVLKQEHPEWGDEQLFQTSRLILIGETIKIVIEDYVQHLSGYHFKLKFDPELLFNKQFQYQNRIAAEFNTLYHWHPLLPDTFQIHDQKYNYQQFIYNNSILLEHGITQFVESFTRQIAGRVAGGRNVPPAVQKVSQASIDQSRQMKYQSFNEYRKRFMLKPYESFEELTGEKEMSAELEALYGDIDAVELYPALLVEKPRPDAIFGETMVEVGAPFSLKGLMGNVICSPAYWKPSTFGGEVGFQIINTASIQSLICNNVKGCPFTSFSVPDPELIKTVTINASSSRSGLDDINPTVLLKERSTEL
Description: (§3) Inhibition of human recombinant COX2 incubated for 10 mins by enzyme immunoassay. The essentials:
as §1

Data set [11] concerns the target T3, Prostaglandin G/H synthase 2 (Homo sapiens) (UniProt P35354).
T3 sequence (whole entry): T2 sequence (P35354 whole entry)
The description is as §3. A digest of the protocol: as §1

Data set [12] deals with T3, Prostaglandin G/H synthase 2 (Homo sapiens). As to the kind of experiment: Inhibition of human recombinant COX2 at 2.5 to 100 uM incubated for 10 mins by enzyme immunoassay. A digest of the protocol:
as §1

For data set [13], the target named is T1, Prostaglandin G/H synthase 1 (Ovis aries). Particulars: 50 uM.
For data set [14], the system named is RAW264.7. As to the kind of experiment: Inhibition of LPS-induced COX-2 mRNA expression in mouse RAW264.7 cells at 20 uM pre-incubated for 3 hrs before LPS challenge measured 24 hrs post LPS challenge by RT-PCR. It is filed as functional. A digest of the protocol: as §2

In the case of `N=C(N)NN`, the inhibition entry in the data set with RAW264.7 [1] and with RAW264.7 [2] was “Active” each time.
In the case of `C[C@]1(O)C[C@@H](O)[C@](O)(CC=O)[C@@H]1C=O`, the result in the data set on RAW264.7 [3] and in the data set on RAW264.7 [6] was inactive. Further, the inhibition entry (with RAW264.7 [4]; in data set [5]; in the data set on RAW264.7 [8]) was “inactive” each time. The compound also came in with an inhibition at 100 µM in the data set with RAW264.7 [7] of 47.6%. Also, the Activity result in the data set with RAW264.7 [9] is on record as “Non-toxic”. Moreover, the IC50 in [10] was 43.3 µM. In [11], the inhibition result is “Dose-dependent effect”.
For the compound `C[C@@H]1C[C@H]2[C@@H]3CCC4=CC(=O)C=C[C@]4(C)[C@@]3(F)[C@@H](O)C[C@]2(C)[C@@]1(O)C(=O)CO`, the inhibition entry in the data set with RAW264.7 [1] and in the data set on RAW264.7 [2] was “Active” throughout.
`C[C@]1(O)C[C@@H](O)[C@]2(O)C=CO[C@@H](O[C@H]3O[C@H](CO)[C@@H](O)[C@H](O)[C@H]3O)[C@@H]21`: the outcome in the data set on RAW264.7 [3] and in the data set with RAW264.7 [6] was inactive. Moreover, the inhibition result (in data set [12]; in the data set on RAW264.7 [4]; in [5]; with RAW264.7 [7]; in the data set with RAW264.7 [8]) was “inactive” each time.
On to `C[C@]1(OC(=O)/C=C/c2ccccc2)C[C@@H](O)[C@]2(O)C=CO[C@@H](O[C@@H]3O[C@H](CO)[C@@H](O)[C@H](O)[C@H]3O)[C@@H]21` [HARPAGOSIDE], for which the outcome in the data set on RAW264.7 [3] and in the data set on RAW264.7 [6] was inactive. Also, the inhibition result (in data set [12]; in the data set with RAW264.7 [4]; in [5]; in the data set with RAW264.7 [7]; with RAW264.7 [8]) was “inactive” in each case. The Activity entry with RAW264.7 [9] was “Non-toxic”.
Consider `CC(=O)Oc1ccccc1C(=O)O`, for which the inhibition entry in data set [13] is “Active”.
Take `C[C@]1(O)C[C@@H](O)[C@]2(O)C=CO[C@@H](O[C@@H]3O[C@H](CO)[C@@H](O)[C@H](O)[C@H]3O)[C@@H]21` [HARPAGIDE]: the Activity result in the data set on RAW264.7 [9] was “Non-toxic”.
For the compound `Cc1ccc(S(=O)(=O)N[C@@H](Cc2ccccc2)C(=O)CCl)cc1` [TPCK], at 20 µM the inhibition in the data set with RAW264.7 [14] was 59.5%.

These data come from ChEMBL document CHEMBL1811919, “Effects of β-glucosidase hydrolyzed products of harpagide and harpagoside on cyclooxygenase-2 (COX-2) in vitro” (Bioorg Med Chem, 2011).
